Laboratory results taken from ChEMBL document CHEMBL1136055, “3-Heteroaryl-2-pyridones: benzodiazepine site ligands with functional delectivity for alpha 2/alpha 3-subtypes of human GABA(A) receptor-ion channels” (J Med Chem, 2002).
pKi: −log10 of the molar value.

How the values were obtained:
[1] = Clp at a dose of 2.0 mg/kg; assay type: ADME, organism-based; design: dose 2 mg/kg; settings: in vivo
[2] = Maximum concentration at a dose of 2.0 mg/kg; assay type: ADME, organism-based; design: dose 2 mg/kg; settings: in vivo
[3] = Oral bioavailability at a dose of 2.0 mg/kg; assay type: ADME, organism-based; settings: eutheria, in vivo
[4] = Maximum time at a dose of 2.0 mg/kg; assay type: ADME, organism-based; design: dose 2 mg/kg; settings: in vivo
[5] = half life at a dose of 2.0 mg/kg; assay type: ADME, organism-based; design: dose 2 mg/kg; settings: in vivo
[6] = Vdss at a dose of 2.0 mg/kg; assay type: ADME, organism-based; design: dose 2 mg/kg; settings: in vivo, read-out: Vdss
[7] = Partition coefficient (logD); assay type: physicochemical; settings: octanol/water
[8] = molecular target: T1, GABA-A receptor; alpha-5/beta-3/gamma-2 (Homo sapiens, UniProt P18507+P28472+P31644); assay: Displacement of [3H]Ro-151788 from human GABA-A receptor alpha-5-beta-3-gamma-2 subunits expressed in L(tk-) cells; assay type: cell-based
T1 sequence (P18507 whole entry): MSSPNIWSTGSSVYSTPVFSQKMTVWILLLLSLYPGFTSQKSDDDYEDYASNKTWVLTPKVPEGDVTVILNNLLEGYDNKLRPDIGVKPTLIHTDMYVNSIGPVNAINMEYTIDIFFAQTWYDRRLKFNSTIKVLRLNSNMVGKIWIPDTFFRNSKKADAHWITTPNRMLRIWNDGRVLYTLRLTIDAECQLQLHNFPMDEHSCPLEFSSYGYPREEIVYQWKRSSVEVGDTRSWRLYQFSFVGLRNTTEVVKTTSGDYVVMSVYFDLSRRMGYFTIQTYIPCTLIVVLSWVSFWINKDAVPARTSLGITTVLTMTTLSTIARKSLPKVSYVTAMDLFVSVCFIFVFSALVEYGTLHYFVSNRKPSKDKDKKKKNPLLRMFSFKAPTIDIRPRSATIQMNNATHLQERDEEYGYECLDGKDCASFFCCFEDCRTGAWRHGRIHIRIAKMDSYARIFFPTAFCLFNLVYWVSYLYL
T1 sequence (P28472 whole entry): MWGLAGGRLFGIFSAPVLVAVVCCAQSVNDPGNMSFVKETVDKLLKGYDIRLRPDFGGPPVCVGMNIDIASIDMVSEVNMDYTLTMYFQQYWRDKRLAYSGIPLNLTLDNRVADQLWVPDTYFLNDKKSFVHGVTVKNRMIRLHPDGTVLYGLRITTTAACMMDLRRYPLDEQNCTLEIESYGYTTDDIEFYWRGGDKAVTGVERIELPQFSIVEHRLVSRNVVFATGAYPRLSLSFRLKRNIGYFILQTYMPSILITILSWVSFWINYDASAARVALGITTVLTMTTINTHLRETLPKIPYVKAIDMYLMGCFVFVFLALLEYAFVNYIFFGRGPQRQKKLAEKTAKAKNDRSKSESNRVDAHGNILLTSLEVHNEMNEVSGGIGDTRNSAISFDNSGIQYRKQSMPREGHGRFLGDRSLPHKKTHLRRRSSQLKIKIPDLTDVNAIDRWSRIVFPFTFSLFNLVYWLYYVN
T1 sequence (P31644 whole entry): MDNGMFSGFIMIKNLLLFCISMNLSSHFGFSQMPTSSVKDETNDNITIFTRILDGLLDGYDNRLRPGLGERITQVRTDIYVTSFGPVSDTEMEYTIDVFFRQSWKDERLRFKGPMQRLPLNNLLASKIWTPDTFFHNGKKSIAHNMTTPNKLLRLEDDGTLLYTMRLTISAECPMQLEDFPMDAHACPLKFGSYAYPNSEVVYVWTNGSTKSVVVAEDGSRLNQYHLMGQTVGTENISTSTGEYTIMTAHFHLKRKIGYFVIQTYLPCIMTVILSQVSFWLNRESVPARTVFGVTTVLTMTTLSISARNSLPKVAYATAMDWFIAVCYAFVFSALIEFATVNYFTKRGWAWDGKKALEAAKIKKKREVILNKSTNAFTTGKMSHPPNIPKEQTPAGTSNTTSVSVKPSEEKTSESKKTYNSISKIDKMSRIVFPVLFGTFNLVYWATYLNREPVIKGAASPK
In short: (§1)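 Competition binding against [3H]Ro15-1788 on cloned human α1/α2/α3/α5 β3γ2S receptors stably expressed in L(tk-) cells. Six to eight test concentrations spaced in half-log steps. Ki given as mean (SEM), n = 3-5, reported to two significant figures.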

[9] = molecular target: T2, GABA-A receptor; alpha-3/beta-3/gamma-2 (Homo sapiens, UniProt P18507+P28472+P34903); assay: Binding affinity by displacement of [3H]Ro-151788 from recombinant human gamma-aminobutyric-acid A receptor alpha3,beta3,gamma2 stably expressed in L cells; assay type: cell-based; in short: as §1
T2 sequence (P18507 whole entry): T1 sequence (P18507 whole entry)
T2 sequence (P28472 whole entry): T1 sequence (P28472 whole entry)
T2 sequence (P34903 whole entry): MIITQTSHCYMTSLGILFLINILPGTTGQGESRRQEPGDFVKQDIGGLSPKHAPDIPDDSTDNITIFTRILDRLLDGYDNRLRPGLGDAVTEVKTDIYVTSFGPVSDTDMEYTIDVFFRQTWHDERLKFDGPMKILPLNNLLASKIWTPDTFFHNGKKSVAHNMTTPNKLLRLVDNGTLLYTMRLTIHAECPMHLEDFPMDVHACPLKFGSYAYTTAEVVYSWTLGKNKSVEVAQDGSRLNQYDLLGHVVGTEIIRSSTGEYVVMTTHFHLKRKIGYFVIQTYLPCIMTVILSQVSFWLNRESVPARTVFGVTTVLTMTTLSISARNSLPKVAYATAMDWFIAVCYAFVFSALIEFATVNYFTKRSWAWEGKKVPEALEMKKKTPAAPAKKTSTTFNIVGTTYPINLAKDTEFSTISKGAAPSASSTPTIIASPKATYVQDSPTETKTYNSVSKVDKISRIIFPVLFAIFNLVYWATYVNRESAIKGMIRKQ

[10] = Maximum concentration at a dose of 1.5 mg/kg; assay type: ADME, organism-based; design: dose 1.5 mg/kg; settings: in vivo
[11] = Maximum time at a dose of 1.5 mg/kg; assay type: ADME, organism-based; design: dose 1.5 mg/kg; settings: in vivo
[12] = Oral bioavailability at a dose of 1.5 mg/kg; assay type: ADME, organism-based; settings: eutheria, in vivo
[13] = Vdss at a dose of 1.5 mg/kg; assay type: ADME, organism-based; design: dose 1.5 mg/kg; settings: in vivo, read-out: Vdss
[14] = Log D was evaluated; assay type: physicochemical; settings: octanol/water
[15] = molecular target: T1, GABA-A receptor; alpha-5/beta-3/gamma-2; assay: Inhibition of [3H]Ro-151788 binding to human GABA A receptor (alpha-5-beta-3-gamma-2) stably expressed in L(tk-) cells.; assay type: cell-based; in short: as §1
[16] = Half life at a dose of 1.5 mg/kg; assay type: ADME, organism-based; design: dose 1.5 mg/kg; settings: in vivo
[17] = Clp at a dose of 1.5 mg/kg; assay type: ADME, organism-based; design: dose 1.5 mg/kg; settings: in vivo

Structure (SMILES): COc1ccc(-c2cc(-c3nc(C)cs3)c(=O)n(C)c2-c2ccncc2)cc1
- Clp [1]: 2.64 L/h/kg
- Cmax [2]: 0.083 µg/mL
- bioavailability [3]: 25%
- Tmax [4]: 18 min
- half-life [5]: 102 min
- Vd [6]: 3.3 L/kg
- logD [7]: 3.6
- pKi [8]: 6.49
- pKi [9]: 8.47

Structure (SMILES): COc1ccc(-c2cc(-c3nc(C)cs3)c(=O)n(C)c2-c2ccnnc2)cc1
- Cmax [10]: 0.17 µg/mL
- Tmax [11]: 30 min
- bioavailability [12]: 65%
- Vd [13]: 2.5 L/kg
- logD [14]: 2.7
- pKi [15]: 6.48
- pKi [9]: 8.39
- half-life [16]: 66 min
- Clp [17]: 2.1 L/h/kg
